Source: ChEMBL document CHEMBL2046312, “Synthesis and biological activity of potent HIV-1 protease inhibitors based on Phe-Pro dihydroxyethylene isosteres” (J Med Chem, 2012)
Values belong to the compound of their own block, whether it stands above or below them.

How the values were obtained:
[1] = (§1) Cytotoxicity against human MT2 cells after 72 hrs by MTT assay; type: cell-based; conditions: MT2 cells
Outline: (§2)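 MT-2 cells grown in RPMI 1640 with 10% fetal calf serum and exposed to inhibitor for 72 or 96 h. MTT uptake read-out. CC50 is derived from % cell survival. MNC is the highest concentration that alters neither monolayer morphology nor survival rate. Six to eight parallels per experiment, each experiment run in triplicate.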

MT2 [2] = test: as §1; type: cell-based; conditions: mt2, 72 h; outline: as §2
[3] = Ratio of CC50 for human MT2 cells after 96 hrs to CC50 for human MT2 cells after 72 hrs; type: cell-based
MT2 [4] = test: Ratio of MNC for human MT2 cells after 96 hrs to MNC for human MT2 cells after 72 hrs; type: ADME, cell-based
[5] = (§3) Cytotoxicity against human MT2 cells assessed as maximum non-toxic concentration after 96 hrs by MTT assay; type: cell-based; conditions: MT2 cells, read-out: MNCC; outline: as §2
MT2 [6] = test: as §3; type: cell-based; conditions: mt2, 96 h; outline: as §2
Protease [7] = biological target: T1, Protease (Human immunodeficiency virus 1, UniProt Q9YQ12); test: Inhibition of HIV1 3B protease activity in human H9 cells using Abz-Thr-Ile-Nle-Phe(p-NO2)-Gln-Arg-NH2 as substrate after 40 mins by spectrophotometric analysis; type: cell-based
[8] = system: Human immunodeficiency virus 1; test: Antiviral activity against Human immunodeficiency virus 1 3B infected in human MT2 cells assessed as survival of virus infected cells at 5 nM after 72 to 96 hrs by MTT assay; type: functional
Outline: (§4)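 HIV-1 IIIB from supernatants of chronically infected H9/HTLV IIIB cells; stock characterized by p24, RT activity and infectivity (2 × 10⁶ infectious virions/mL). MT-2 cells in RPMI 1640 + 10% FCS, infected at MOI 0,1 and incubated with inhibitor for 72−96 h. Microtiter infection assay, MTT uptake read at 540 nm, expressed as % survival of virus-infected cells.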

[9] = system: Human immunodeficiency virus 1; test: Antiviral activity against Human immunodeficiency virus 1 3B infected in human MT2 cells assessed as survival of virus infected cells at 10 nM after 72 to 96 hrs by MTT assay; type: functional; outline: as §4
[10] = system: Human immunodeficiency virus 1; test: Antiviral activity against Human immunodeficiency virus 1 3B infected in human MT2 cells assessed as inhibition of reverse transcriptase activity at 5 nM after 72 to 96 hrs by MTT assay relative to untreated control; type: functional; set-up: scale not given: the % may be the effect or the level left
[11] = (§5) Cytotoxicity against human MT2 cells after 96 hrs by MTT assay; type: cell-based; conditions: MT2 cells; outline: as §2
MT2 [12] = test: as §5; type: cell-based; conditions: mt2, 96 h; outline: as §2
Protease [13] = biological target: T1, Protease; test: Inhibition of Human immunodeficiency virus 1 protease using Abz-Thr-Ile-Nle-Phe(p-NO2)-Gln-Arg-NH2 as substrate by fluorescence analysis
Outline: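 Recombinant wild-type HIV-1 PR with fluorogenic substrate Abz-NF*-6, run at pH 5.5. […] 1.2 nM PR needed to detect activity. Active enzyme concentration set by titration with ritonavir and nelfinavir. The IC50 measurability limit is one-half of the active enzyme concentration.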

[14] = system: Human immunodeficiency virus 1; test: Antiviral activity against Human immunodeficiency virus 1 3B infected in human MT2 cells assessed as inhibition of reverse transcriptase activity at 10 nM after 72 to 96 hrs by MTT assay relative to untreated control; type: functional; set-up: scale not given: the % may be the effect or the level left
[15] = (§6) Cytotoxicity against human MT2 cells assessed as maximum non-toxic concentration after 72 hrs by MTT assay; type: cell-based; conditions: MT2 cells, read-out: MNCC; outline: as §2
MT2 [16] = test: as §6; type: cell-based; conditions: mt2, 72 h; outline: as §2
[17] = system: Human immunodeficiency virus 1; test: Antiviral activity against Human immunodeficiency virus 1 3B infected in human MT2 cells assessed as survival of virus infected cells at 0.000001 nM after 72 to 96 hrs by MTT assay; type: functional; outline: as §4
[18] = system: Human immunodeficiency virus 1; test: Antiviral activity against Human immunodeficiency virus 1 3B infected in human MT2 cells assessed as survival of virus infected cells at 0.1 nM after 72 to 96 hrs by MTT assay; type: functional; outline: as §4
[19] = system: Human immunodeficiency virus 1; test: Antiviral activity against Human immunodeficiency virus 1 3B infected in human MT2 cells assessed as inhibition of reverse transcriptase activity at 0.0000001 nM after 72 to 96 hrs by MTT assay relative to untreated control; type: functional; set-up: scale not given: the % may be the effect or the level left
[20] = system: Human immunodeficiency virus 1; test: Antiviral activity against Human immunodeficiency virus 1 3B infected in human MT2 cells assessed as inhibition of reverse transcriptase activity at 0.001 nM after 72 to 96 hrs by MTT assay relative to untreated control; type: functional; set-up: scale not given: the % may be the effect or the level left
[21] = system: Human immunodeficiency virus 1; test: Antiviral activity against Human immunodeficiency virus 1 3B infected in human MT2 cells assessed as inhibition of reverse transcriptase activity at 0.0001 nM after 72 to 96 hrs by MTT assay relative to untreated control; type: functional; set-up: scale not given: the % may be the effect or the level left
[22] = system: Human immunodeficiency virus 1; test: Antiviral activity against Human immunodeficiency virus 1 3B infected in human MT2 cells assessed as survival of virus infected cells at 0.001 nM after 72 to 96 hrs by MTT assay; type: functional; outline: as §4
[23] = system: Human immunodeficiency virus 1; test: Antiviral activity against Human immunodeficiency virus 1 3B infected in human MT2 cells assessed as survival of virus infected cells at 0.0000001 nM after 72 to 96 hrs by MTT assay; type: functional; outline: as §4
[24] = system: Human immunodeficiency virus 1; test: Antiviral activity against Human immunodeficiency virus 1 3B infected in human MT2 cells assessed as survival of virus infected cells at 0.00001 nM after 72 to 96 hrs by MTT assay; type: functional; outline: as §4
[25] = system: Human immunodeficiency virus 1; test: Antiviral activity against Human immunodeficiency virus 1 3B infected in human MT2 cells assessed as survival of virus infected cells at 0.0001 nM after 72 to 96 hrs by MTT assay; type: functional; outline: as §4
[26] = system: Human immunodeficiency virus 1; test: Antiviral activity against Human immunodeficiency virus 1 3B infected in human MT2 cells assessed as inhibition of reverse transcriptase activity at 0.00001 nM after 72 to 96 hrs by MTT assay relative to untreated control; type: functional; set-up: scale not given: the % may be the effect or the level left
[27] = system: Human immunodeficiency virus 1; test: Antiviral activity against Human immunodeficiency virus 1 3B infected in human MT2 cells assessed as inhibition of reverse transcriptase activity at 0.1 nM after 72 to 96 hrs by MTT assay relative to untreated control; type: functional; set-up: scale not given: the % may be the effect or the level left
[28] = system: Human immunodeficiency virus 1; test: Antiviral activity against Human immunodeficiency virus 1 3B infected in human MT2 cells assessed as inhibition of reverse transcriptase activity at 0.000001 nM after 72 to 96 hrs by MTT assay relative to untreated control; type: functional; set-up: scale not given: the % may be the effect or the level left

T1 sequence (Q9YQ12 whole entry): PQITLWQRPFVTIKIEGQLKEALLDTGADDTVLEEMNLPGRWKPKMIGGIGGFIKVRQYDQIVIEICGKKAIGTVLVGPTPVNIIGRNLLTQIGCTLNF

Structure (SMILES): CC(=O)N[C@@H](Cc1c[nH]c2ccccc12)C(=O)N[C@H](C(=O)N[C@@H](Cc1ccccc1)[C@H](O)[C@@H](O)[C@@H]1CCCN1C(=O)[C@@H](NC(=O)[C@H](Cc1c[nH]c2ccccc12)NC(C)=O)C(C)C)C(C)C
- CC50 at 72 h [1]: 2500 µM
- Activity (MT2 [2]): Dose-dependent effect
- selectivity ratio [3]: 5000
- Ratio (MT2 [4]): 33
- MNTC at 96 h [5]: 0.3 nM
- Activity (MT2 [6]): Dose-dependent effect
- IC50 (Protease [7]): 5 nM
- survival at 0.005 µM [8]: > 90%
- survival at 0.01 µM [9]: > 90%
- Activity [10]: 50%
- CC50 at 96 h [11]: 0.5 µM
- Activity (MT2 [12]): Dose-dependent effect
- IC50 (Protease [13]): < 0.0006 µM
- Activity [14]: 24%
- MNTC at 72 h [15]: 10 nM
- Activity (MT2 [16]): Dose-dependent effect

- IC50 (Protease [13]): 3.3 µM
Structure (SMILES): Cc1cccc(C)c1OCC(=O)N[C@@H](Cc1ccccc1)[C@@H](O)[C@H](O)[C@H]1CCCN1C(=O)COc1c(C)cccc1C

- IC50 (Protease [13]): 0.0006 µM
Structure (SMILES): CC[C@H](C)[C@H](NC(=O)[C@@H](NC(C)=O)C(C)C)C(=O)N1CCC[C@H]1[C@H](O)[C@@H](O)[C@H](Cc1ccccc1)NC(=O)[C@H](CC(N)=O)NC(=O)[C@H](CC(C)C)NC(=O)[C@H](CO)NC(C)=O

- IC50 (Protease [13]): 0.0018 µM
Structure (SMILES): CC(=O)N[C@@H](Cc1c[nH]c2ccccc12)C(=O)N[C@H](C(=O)N[C@@H](Cc1ccccc1)[C@H](O)[C@@H](O)[C@@H]1CCCCN1C(=O)[C@@H](NC(=O)[C@H](Cc1c[nH]c2ccccc12)NC(C)=O)C(C)C)C(C)C

- IC50 (Protease [13]): 0.075 µM
Structure (SMILES): CC(=O)N[C@@H](Cc1c[nH]c2ccccc12)C(=O)N[C@H](C(=O)N1CCC[C@H]1[C@H](O)[C@@H](O)[C@H](Cc1ccccc1)NC(=O)COc1c(C)cccc1C)C(C)C

- IC50 (Protease [13]): 0.614 µM
Structure (SMILES): O=C(COc1ccccc1)N[C@@H](Cc1ccccc1)[C@H](O)[C@@H](O)[C@@H]1CCCN1C(=O)COc1ccccc1

- IC50 (Protease [13]): 0.655 µM
Structure (SMILES): CC[C@H](NC(=O)COc1ccccc1C)[C@H](O)[C@@H](O)[C@@H]1CCCN1C(=O)COc1ccccc1C

- IC50 (Protease [13]): 0.085 µM
Structure (SMILES): Cc1cccc(C)c1OCC(=O)N[C@@H](Cc1ccccc1)[C@H](O)[C@@H](O)[C@@H]1CCCN1C(=O)COc1ccccc1

Structure (SMILES): Cc1cccc(C)c1OCC(=O)N[C@@H](Cc1ccccc1)[C@H](O)[C@@H](O)[C@@H]1CCCN1C(=O)COc1c(C)cccc1C
- survival at 1 fM [17]: > 90%
- CC50 at 72 h [1]: 300 µM
- Activity (MT2 [2]): Dose-dependent effect
- survival at 0.0001 µM [18]: 78%
- Activity [19]: 26%
- Activity [20]: 25%
- Activity [21]: 26%
- survival at 1 pM [22]: 80%
- survival at 1e-10 µM [23]: > 90%
- survival at 10 fM [24]: 90%
- MNTC at 96 h [5]: 0.1 nM
- Activity (MT2 [6]): Dose-dependent effect
- survival at 100 fM [25]: 87%
- IC50 (Protease [7]): 0.0015 nM
- Activity [26]: 29%
- Activity [27]: 24%
- Activity [28]: 28%
- CC50 at 96 h [11]: 1000 µM
- Activity (MT2 [12]): Dose-dependent effect
- IC50 (Protease [13]): 0.0096 µM
- MNTC at 72 h [15]: 0.1 nM
- Activity (MT2 [16]): Dose-dependent effect

- IC50 (Protease [13]): 0.175 µM
Structure (SMILES): Cc1cccc(C)c1OCC(=O)N[C@@H](Cc1ccccc1)[C@H](O)[C@@H](O)[C@@H]1CCCCN1C(=O)COc1c(C)cccc1C

- IC50 (Protease [13]): 116 µM
Structure (SMILES): CC(=O)c1ccc(OCC(=O)N[C@@H](Cc2ccccc2)[C@H](O)[C@@H](O)[C@@H]2CCCN2C(=O)COc2ccc(C(C)=O)cc2)cc1

- IC50 (Protease [13]): 290 µM
Structure (SMILES): Cc1cccc(C)c1OCC(=O)N1CCC[C@H]1[C@H](O)[C@@H](O)[C@@H]1CCCN1C(=O)COc1c(C)cccc1C

- IC50 (Protease [13]): 0.006 µM
Structure (SMILES): CC(=O)N[C@@H](Cc1c[nH]c2ccccc12)C(=O)N[C@H](C(=O)N[C@@H](Cc1ccccc1)[C@H](O)[C@@H](O)[C@H](Cc1ccccc1)NC(=O)[C@@H](NC(=O)[C@H](Cc1c[nH]c2ccccc12)NC(C)=O)C(C)C)C(C)C

- IC50 (Protease [13]): 0.028 µM
Structure (SMILES): Cc1cccc(C)c1OCC(=O)N[C@@H](Cc1ccccc1)[C@H](O)[C@@H](O)[C@H](Cc1ccccc1)NC(=O)COc1c(C)cccc1C
